Active and inactive are the calls of the source. The rule behind the calls is not given here.
Tests used:
[1] = Half life of the compound in 1:4 D2O:[…] containing at 1 x 10^-3 M NaOD at 5 x 10^-2 M by UV-spectroscopy; type: physicochemical; conditions: 1:4 D2O:Me2SO-d2 with NaOD
KB = assay: Cytotoxicity against human KB cells; type: functional, cell-based
L1210 = assay: Antitumor activity against mouse L1210 cells allografted in mouse at 500 mg/kg, ip began on day 1 halved compound dose ended at […], ip measured on day 30; type: functional, organism-based
How it was run: (§1)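 Female or male mice bearing L1210 lymphoid leukemia were tested under the NCI standard protocol. Dosing was ip, day 1 only, in aqueous Tween-80, at halved doses starting at 500 mg/kg and generally ending at 62.5 mg/kg. Mean survival time was assessed on day 30, and T/C ≥125% was taken as active.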

Mus musculus = assay: Toxicity in mouse allografted with mouse L1210 cells at 500 mg/kg, ip; type: organism-based; design: dose 500 mg/kg, route intraperitoneal; conditions: in vivo; how it was run: as §1
[2] = Half life of the compound in 1:1 H2O:ethylalcohol containing 8.33 x 10^-3 M NaOH at 8.3 x 10^-5 M by UV-spectroscopy; type: physicochemical; conditions: 1:1 water:ethanol with NaOH
[3] = Inhibition of wheat germ orthophosphoric monoester phosphohydrolase using 2-carboxyphenyl phosphate as substrate at 1.5 mM after 2 hrs by UV spectroscopy; conditions: triticum aestivum, 1500 µM
How it was run: (§2)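 Wheat germ orthophosphoric monoester phosphohydrolase (2.1 units/mg toward 2-carboxyphenyl phosphate) was used. Compound at 1.5 mM was incubated in 0.15 M NaOAc pH 5.0 with glycerin at about 25–26 °C for 2 h, against a reference cell without enzyme, with UV monitoring at 290 nm. 2-Carboxyphenyl phosphate was then added to check remaining enzyme activity.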

[4] = Half life of the compound in 1:1 H2O:ethylalcohol containing 6.66 x 10^-3 M NaOH at 8.3 x 10^-5 M by UV-spectroscopy; type: physicochemical; conditions: 1:1 water:ethanol with NaOH
[5] = Half life of the compound in 1:1 H2O:ethylalcohol containing 5 x 10^-3 M NaOH at 8.3 x 10^-5 M by UV-spectroscopy; type: physicochemical; conditions: 1:1 water:ethanol with NaOH
[6] = Half life of the compound in 1:1 H2O:ethylalcohol containing 3.33 x 10^-3 M NaOH at 8.3 x 10^-5 M by UV-spectroscopy; type: physicochemical; conditions: 1:1 water:ethanol with NaOH
[7] = Half life of the compound in 1:1 H2O:ethylalcohol containing 2.08 x 10^-3 M NaOH at 8.3 x 10^-5 M by UV-spectroscopy; type: physicochemical; conditions: 1:1 water:ethanol with NaOH
[8] = Toxicity in ip dosed mouse allografted with mouse L1210 cells; type: organism-based; conditions: in vivo; how it was run: as §1
[9] = Drug metabolism assessed as wheat germ orthophosphoric monoester phosphohydrolase-mediated hydrolysis at 1.5 mM by UV spectroscopy; type: ADME; conditions: triticum aestivum, 1500 µM; how it was run: as §2

**Q.** With Cc1ccc(NP(=O)(Oc2c(F)c(F)c(F)c(F)c2F)N(CCCl)CCCl)cc1 (configuration not stated) as the compound, how does the half-life at 50000 µM [1] read?
**A.** 6.53 min

**Q.** What about the Activity (KB) of the same compound?
**A.** inactive

**Q.** What about the Activity (L1210) of the same compound?
**A.** inactive

**Q.** And the Activity (Mus musculus)?
**A.** Non-toxic

**Q.** For O=P(Nc1ccccc1)(Oc1c(F)c(F)c(F)c(F)c1F)N(CCCl)CCCl (configuration not stated), which half-life at 50000 µM [1] is on record?
**A.** 5.3 min

**Q.** And the Activity (KB)?
**A.** inactive

**Q.** And the Activity (L1210)?
**A.** inactive

**Q.** And the Activity (Mus musculus)?
**A.** Non-toxic

**Q.** What does the source list for CCOc1ccc(NP(=O)(Oc2c(F)c(F)c(F)c(F)c2F)N(CCCl)CCCl)cc1 (configuration not stated)?
**A.** half-life at 50000 µM [1]: 8.17 min; Activity (KB): inactive; Activity (L1210): inactive; Activity (Mus musculus): Non-toxic

**Q.** For NP(=O)(Oc1c(F)c(F)c(F)c(F)c1F)N(CCCl)CCCl (configuration not stated), which half-life at 83 µM [2] is on record?
**A.** 0.6 min

**Q.** And the “inhibition (INH)” value [3]?
**A.** Not Active

**Q.** And the half-life at 83 µM [4]?
**A.** 0.717 min

**Q.** What about the half-life at 83 µM [5] of the same compound?
**A.** 0.867 min

**Q.** And the Activity (KB)?
**A.** inactive

**Q.** What about the half-life at 83 µM [6] of the same compound?
**A.** 1.33 min

**Q.** And the half-life at 83 µM [7]?
**A.** 2 min

**Q.** What about the Activity (L1210) of the same compound?
**A.** inactive

**Q.** And the MTD [8]?
**A.** 31.2 mg/kg

**Q.** And the Stability [9]?
**A.** Stable
